In ChEMBL document CHEMBL2385057 (Bioorg Med Chem Lett, 2013):

system: not listed separately; experiment: Half life in human liver microsomes; format: ADME, Microsome; conditions: not given

Compound | half-life
COc1ccc(-c2cc(C3=Nc4c(C(C)(C)C)nn(CCO)c4C(=O)NC3)ccc2OC)c(OC)c1 | 43 min
CCC(C)(C)c1nn(CCO)c2c1N=C(c1ccc(-n3ccnc3C)cc1)CNC2=O | 6.9 min
COc1ccc(C2=Nc3c(C(C)(C)C)nn(CCO)c3C(=O)NC2)cc1-c1cnn(C)c1 | 59 min
COc1ccc(C2=Nc3c(C(C)(C)C)nn(CCO)c3C(=O)NC2)cc1-c1cnc(N(C)C)cc1C | 74 min
COc1ncc(-c2cc(C3=Nc4c(C(C)(C)C)nn(CCO)c4C(=O)NC3)ccc2OC)c(OC)n1 | 36 min
COc1ccc(C2=Nc3c(C(C)(C)C)nn(CCO)c3C(=O)NC2)cc1-c1cnc(N2CCCC2)nc1 | 33 min
COc1ccc(C2=Nc3c(C(C)(C)C)nn(CCO)c3C(=O)NC2)cc1-c1cnc(N2CCOCC2)nc1 | 39 min
COc1ccc(-c2cc(C3=Nc4c(C(C)(C)C)nn(CCO)c4C(=O)NC3)ccc2OC)c(OC)n1 | 57 min
COc1ccc(C2=Nc3c(C(C)(C)C)nn(CCO)c3C(=O)NC2)cc1-c1cnc(N(C)C)nc1 | 36 min
COc1ccc(C2=Nc3c(C(C)(C)C)nn(CCO)c3C(=O)NC2)cc1-c1cnc(N2CCCCC2)nc1 | 18 min
COc1ncc(-c2cc(C3=Nc4c(C(C)(C)C)nn(CCO)c4C(=O)NC3)ccc2OC)cn1 | 34 min
COc1ccc(C2=Nc3c(C(C)(C)C)nn(CCCO)c3C(=O)NC2)cc1-c1ccccc1SC | 51 min

system: not listed separately; experiment: Volume of distribution at steady state in Sprague-Dawley rat at 1 mg/kg, iv and 10 mg/kg, po; format: ADME, organism-based; conditions: in vivo, read-out: Vdss
Outline: (§1)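 Male Sprague–Dawley rats, two animals per route. Dosing was either intravenous at 1 mg/kg or oral at 10 mg/kg. Pharmacokinetic parameters were derived from these dosings.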

Compound | Vd
COc1ncc(-c2cc(C3=Nc4c(C(C)(C)C)nn(CCO)c4C(=O)NC3)ccc2OC)cn1 | 3.02 L/kg

system: Brain; experiment: Total drug level in brain of medial meniscal transection rat osteoarthritis pain model at 10 mg/kg, sc administered on day 28 post medial meniscal transection surgery measured at 1 hr to 3 hrs; format: ADME, organism-based; set-up: dose 10 mg/kg, route subcutaneous; conditions: read-out: Drug uptake, in vivo

Compound | concentration
COc1ncc(-c2cc(C3=Nc4c(C(C)(C)C)nn(CCO)c4C(=O)NC3)ccc2OC)cn1 | 475 nM

system: not listed separately; experiment: Oral bioavailability in Sprague-Dawley rat at 10 mg/kg; format: ADME, organism-based; conditions: in vivo; outline: as §1

Compound | bioavailability
COc1ncc(-c2cc(C3=Nc4c(C(C)(C)C)nn(CCO)c4C(=O)NC3)ccc2OC)cn1 | 78%

system: not listed separately; experiment: AUC in Sprague-Dawley rat at 10 mg/kg, po; format: ADME, organism-based; set-up: dose 10 mg/kg, route oral; conditions: plasma; outline: as §1

Compound | AUC
COc1ncc(-c2cc(C3=Nc4c(C(C)(C)C)nn(CCO)c4C(=O)NC3)ccc2OC)cn1 | 4530 ng·h/mL

system: not listed separately; experiment: Fraction unbound in brain of medial meniscal transection rat osteoarthritis pain model at 10 mg/kg, sc administered on day 28 post medial meniscal transection surgery measured at 1 hr to 3 hrs; format: ADME, organism-based; set-up: dose 10 mg/kg, route subcutaneous; conditions: not given

Compound | fraction unbound
COc1ncc(-c2cc(C3=Nc4c(C(C)(C)C)nn(CCO)c4C(=O)NC3)ccc2OC)cn1 | 0.009

molecular target: cGMP-dependent 3',5'-cyclic phosphodiesterase (Homo sapiens, UniProt O00408); experiment: Inhibition of PDE2 catalytic domain (unknown origin); conditions: not given
Sequence (O00408 whole entry, the tested form may be a part): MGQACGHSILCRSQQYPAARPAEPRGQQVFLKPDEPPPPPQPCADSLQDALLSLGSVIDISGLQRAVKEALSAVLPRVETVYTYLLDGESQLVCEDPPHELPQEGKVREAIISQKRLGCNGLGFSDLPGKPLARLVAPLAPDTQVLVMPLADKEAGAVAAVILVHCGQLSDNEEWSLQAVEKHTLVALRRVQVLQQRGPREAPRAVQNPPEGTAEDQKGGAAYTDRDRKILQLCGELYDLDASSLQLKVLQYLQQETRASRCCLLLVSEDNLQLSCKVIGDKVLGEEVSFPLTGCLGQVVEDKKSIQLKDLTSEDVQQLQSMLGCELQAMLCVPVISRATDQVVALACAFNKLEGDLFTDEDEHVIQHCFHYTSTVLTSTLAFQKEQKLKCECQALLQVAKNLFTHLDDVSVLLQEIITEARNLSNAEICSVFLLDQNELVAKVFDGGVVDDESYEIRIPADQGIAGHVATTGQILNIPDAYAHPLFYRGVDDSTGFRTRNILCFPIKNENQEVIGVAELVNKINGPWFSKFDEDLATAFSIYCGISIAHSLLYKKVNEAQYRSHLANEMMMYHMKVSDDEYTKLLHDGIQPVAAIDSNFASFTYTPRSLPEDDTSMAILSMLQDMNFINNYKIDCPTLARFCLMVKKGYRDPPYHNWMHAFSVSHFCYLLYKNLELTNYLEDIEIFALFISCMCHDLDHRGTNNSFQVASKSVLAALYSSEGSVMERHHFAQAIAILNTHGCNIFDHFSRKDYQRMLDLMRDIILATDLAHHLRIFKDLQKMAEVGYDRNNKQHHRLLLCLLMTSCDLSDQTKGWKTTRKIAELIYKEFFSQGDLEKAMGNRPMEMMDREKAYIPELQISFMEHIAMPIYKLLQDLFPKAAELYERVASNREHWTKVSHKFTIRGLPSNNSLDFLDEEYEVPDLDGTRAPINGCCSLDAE

Compound | IC50
COc1ccc(-c2cc(C3=Nc4c(C(C)(C)C)nn(CCO)c4C(=O)NC3)ccc2OC)c(OC)c1 | 3.4 nM
COc1ccc(C2=Nc3c(C(C)(C)C)nn(CCO)c3C(=O)NC2)cc1-c1cnn(C)c1 | 6.8 nM
COc1ccc(C2=Nc3c(C(C)(C)C)nn(CCO)c3C(=O)NC2)cc1-c1cnc(N(C)C)cc1C | 1.3 nM
COc1ncc(-c2cc(C3=Nc4c(C(C)(C)C)nn(CCO)c4C(=O)NC3)ccc2OC)c(OC)n1 | 9.3 nM
COc1ccc(C2=Nc3c(C(C)(C)C)nn(CCO)c3C(=O)NC2)cc1-c1cnc(N2CCCC2)nc1 | 1.2 nM
COc1ccc(C2=Nc3c(C(C)(C)C)nn(CCO)c3C(=O)NC2)cc1-c1cnc(N2CCOCC2)nc1 | 1.4 nM
COc1ccc(-c2cc(C3=Nc4c(C(C)(C)C)nn(CCO)c4C(=O)NC3)ccc2OC)c(OC)n1 | 1.8 nM
COc1ccc(C2=Nc3c(C(C)(C)C)nn(CCO)c3C(=O)NC2)cc1-c1cnc(N(C)C)nc1 | 2.5 nM
COc1ccc(C2=Nc3c(C(C)(C)C)nn(CCO)c3C(=O)NC2)cc1-c1cnc(N2CCCCC2)nc1 | 2.5 nM
COc1ccc(C2=Nc3c(C(C)(C)C)nn(CCCO)c3C(=O)NC2)cc1-c1ccccc1SC | 505 nM

system: not listed separately; experiment: Fraction unbound in plasma of medial meniscal transection rat osteoarthritis pain model at 10 mg/kg, sc administered on day 28 post medial meniscal transection surgery measured at 1 hr to 3 hrs; format: ADME, organism-based; set-up: dose 10 mg/kg, route subcutaneous; conditions: not given

Compound | fraction unbound
COc1ncc(-c2cc(C3=Nc4c(C(C)(C)C)nn(CCO)c4C(=O)NC3)ccc2OC)cn1 | 0.032

system: Rattus norvegicus; experiment: Analgesic activity in medial meniscal transection rat osteoarthritis pain model assessed as inhibition of change in hind paw weight distribution at 10 mg/kg, sc administered on day 28 post medial meniscal transection surgery measured after 1 hr relative to vehicle-treated control; format: functional; conditions: route subcutaneous
Outline: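 The rats were assessed for hind paw weight distribution. On day 28 after surgery they received a single subcutaneous dose of compound or vehicle and were reassessed 1 and 3 h post dose. N = 6 rats per group, data as mean ± SEM. Significance was tested by one-way ANOVA with Dunnett's test against vehicle at the same time point, P < 0.05.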

Compound | inhibition in vivo at 10 mg/kg
COc1ncc(-c2cc(C3=Nc4c(C(C)(C)C)nn(CCO)c4C(=O)NC3)ccc2OC)cn1 | 79%

molecular target: 3',5'-cyclic-AMP phosphodiesterase 4B (Homo sapiens, UniProt Q07343); experiment: Inhibition of PDE4B catalytic domain (unknown origin); conditions: not given
Sequence (Q07343 whole entry, the tested form may be a part): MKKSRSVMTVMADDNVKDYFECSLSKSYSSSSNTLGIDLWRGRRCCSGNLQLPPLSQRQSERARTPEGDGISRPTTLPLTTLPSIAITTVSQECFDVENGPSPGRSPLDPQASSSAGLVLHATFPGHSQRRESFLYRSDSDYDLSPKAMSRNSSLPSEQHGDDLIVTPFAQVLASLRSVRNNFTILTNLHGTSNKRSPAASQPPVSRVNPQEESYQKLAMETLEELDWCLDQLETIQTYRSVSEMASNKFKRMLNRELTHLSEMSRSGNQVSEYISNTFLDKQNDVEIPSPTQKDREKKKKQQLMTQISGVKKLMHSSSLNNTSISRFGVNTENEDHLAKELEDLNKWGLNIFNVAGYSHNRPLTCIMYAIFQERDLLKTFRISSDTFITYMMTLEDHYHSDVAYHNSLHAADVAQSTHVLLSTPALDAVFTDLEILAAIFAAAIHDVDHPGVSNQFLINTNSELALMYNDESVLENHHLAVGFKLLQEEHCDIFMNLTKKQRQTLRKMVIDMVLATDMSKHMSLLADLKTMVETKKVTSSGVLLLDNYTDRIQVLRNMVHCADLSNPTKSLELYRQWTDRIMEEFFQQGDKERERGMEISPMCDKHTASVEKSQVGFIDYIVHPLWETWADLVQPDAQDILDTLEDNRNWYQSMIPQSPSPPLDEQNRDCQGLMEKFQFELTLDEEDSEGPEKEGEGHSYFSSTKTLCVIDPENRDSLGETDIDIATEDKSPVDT
Outline: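 Each IC50 is the mean of at least two independent determinations. Each curve had 10 half-log dilutions, centred near the 50% inhibition level, with each point run in duplicate.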

Compound | IC50
COc1ccc(-c2cc(C3=Nc4c(C(C)(C)C)nn(CCO)c4C(=O)NC3)ccc2OC)c(OC)c1 | 741 nM
COc1ccc(C2=Nc3c(C(C)(C)C)nn(CCO)c3C(=O)NC2)cc1-c1cnn(C)c1 | 110 nM
COc1ccc(C2=Nc3c(C(C)(C)C)nn(CCO)c3C(=O)NC2)cc1-c1cnc(N(C)C)cc1C | 534 nM
COc1ncc(-c2cc(C3=Nc4c(C(C)(C)C)nn(CCO)c4C(=O)NC3)ccc2OC)c(OC)n1 | 138 nM
COc1ccc(C2=Nc3c(C(C)(C)C)nn(CCO)c3C(=O)NC2)cc1-c1cnc(N2CCCC2)nc1 | 410 nM
COc1ccc(C2=Nc3c(C(C)(C)C)nn(CCO)c3C(=O)NC2)cc1-c1cnc(N2CCOCC2)nc1 | 265 nM
COc1ccc(-c2cc(C3=Nc4c(C(C)(C)C)nn(CCO)c4C(=O)NC3)ccc2OC)c(OC)n1 | 418 nM
COc1ccc(C2=Nc3c(C(C)(C)C)nn(CCO)c3C(=O)NC2)cc1-c1cnc(N(C)C)nc1 | 695 nM
COc1ccc(C2=Nc3c(C(C)(C)C)nn(CCO)c3C(=O)NC2)cc1-c1cnc(N2CCCCC2)nc1 | 353 nM
COc1ncc(-c2cc(C3=Nc4c(C(C)(C)C)nn(CCO)c4C(=O)NC3)ccc2OC)cn1 | 562 nM
COc1ccc(C2=Nc3c(C(C)(C)C)nn(CCCO)c3C(=O)NC2)cc1-c1ccccc1SC | 100000 nM

system: not listed separately; experiment: Clearance in Sprague-Dawley rat at 1 mg/kg, iv and 10 mg/kg, po; format: ADME, organism-based; conditions: in vivo; outline: as §1

Compound | clearance
COc1ncc(-c2cc(C3=Nc4c(C(C)(C)C)nn(CCO)c4C(=O)NC3)ccc2OC)cn1 | 27 mL/min/kg

system: not listed separately; experiment: Plasma concentration in medial meniscal transection rat osteoarthritis pain model at 10 mg/kg, sc administered on day 28 post medial meniscal transection surgery measured at 1 hr; format: ADME, organism-based; set-up: dose 10 mg/kg, route subcutaneous; conditions: not given
Outline: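 Plasma was sampled 1 h after a single subcutaneous 10 mg/kg dose in the rat osteoarthritis pain model. Free concentration was derived using the rat plasma free fraction.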

Compound | concentration at 1 h
COc1ncc(-c2cc(C3=Nc4c(C(C)(C)C)nn(CCO)c4C(=O)NC3)ccc2OC)cn1 | 2500 nM

system: not listed separately; experiment: Tmax in Sprague-Dawley rat at 10 mg/kg, po; format: ADME, organism-based; set-up: dose 10 mg/kg, route oral; conditions: in vivo; outline: as §1

Compound | Tmax
COc1ncc(-c2cc(C3=Nc4c(C(C)(C)C)nn(CCO)c4C(=O)NC3)ccc2OC)cn1 | 180 min

system: not listed separately; experiment: Half life in Sprague-Dawley rat at 1 mg/kg, iv; format: ADME, organism-based; set-up: dose 1 mg/kg, route intravenous; conditions: in vivo; outline: as §1

Compound | half-life
COc1ncc(-c2cc(C3=Nc4c(C(C)(C)C)nn(CCO)c4C(=O)NC3)ccc2OC)cn1 | 90 min

system: Rattus norvegicus; experiment: Analgesic activity in medial meniscal transection rat osteoarthritis pain model assessed as inhibition of change in hind paw weight distribution at 10 mg/kg, po administered on day 28 post medial meniscal transection surgery measured after 1 hr relative to vehicle-treated control; format: functional; conditions: not given

Compound | inhibition in vivo at 10 mg/kg
COc1ncc(-c2cc(C3=Nc4c(C(C)(C)C)nn(CCO)c4C(=O)NC3)ccc2OC)cn1 | 44%

system: not listed separately; experiment: Half life in rat liver microsomes; format: ADME, Microsome; conditions: not given

Compound | half-life
COc1ncc(-c2cc(C3=Nc4c(C(C)(C)C)nn(CCO)c4C(=O)NC3)ccc2OC)cn1 | > 60 min
